# ChEMBL document CHEMBL1629660, “Pharmacodynamics of tigecycline against phenotypically diverse Staphylococcus aureus isolates in a murine thigh model” (Antimicrob Agents Chemother, 2009)
# Legend:
# Staphylococcus aureus [1] = test: Antimicrobial activity against Community-acquired methicillin-resistant Staphylococcus aureus isolate 156 by broth microdilution method; type: functional
# Summary of the method: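 Tigecycline MIC by CLSI broth microdilution, run in triplicate; modal MIC reported. Isolates stored at –80°C in double-strength skim milk and subcultured twice on Trypticase soy agar with 5% sheep blood before use.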
# [2] = Cmax in neutropenic ICR mouse infected with Staphylococcus aureus ATCC 29213 at 25 mg/kg, sc by HPLC; type: ADME, organism-based; set-up: dose 25 mg/kg, route subcutaneous; settings: in vivo
# Summary of the method: (§1)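 Neutropenic female ICR mice (cyclophosphamide 150 and 100 mg/kg ip, 4 days and 1 day before inoculation), both thighs inoculated im with ~10^7 CFU/ml of ATCC 29213. Single sc doses of 50, 25, 12.5 or 6.25 mg/kg. Cardiac blood taken from groups of six at 8–12 times over 0.5–24 h. Serum measured by HPLC (linear 0.05–5 µg/ml). Two-compartment fit by nonlinear least squares; AUC by trapezoidal rule.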
# [3] = Tmax in neutropenic ICR mouse infected with Staphylococcus aureus ATCC 29213 at 12.5 mg/kg, sc by HPLC; type: ADME, organism-based; set-up: dose 12.5 mg/kg, route subcutaneous; settings: in vivo; summary of the method: as §1
# [4] = AUC (0 to 24 hrs) in neutropenic ICR mouse infected with Staphylococcus aureus ATCC 29213 at 6.25 mg/kg, sc by HPLC; type: ADME, organism-based; set-up: time < 24 hr, dose 6.25 mg/kg, route subcutaneous; settings: plasma; summary of the method: as §1
# [5] = Elimination half life in neutropenic ICR mouse infected with methicillin-sensitive Staphylococcus aureus ATCC 29213 at 25 mg/kg, sc by HPLC; type: ADME, organism-based; set-up: dose 25 mg/kg, route subcutaneous; settings: in vivo, read-out: beta t1/2 (converted); summary of the method: as §1
# [6] = Elimination half life in neutropenic ICR mouse infected with methicillin-sensitive Staphylococcus aureus ATCC 29213 at 12.5 mg/kg, sc by HPLC; type: ADME, organism-based; set-up: dose 12.5 mg/kg, route subcutaneous; settings: in vivo, read-out: beta t1/2 (converted); summary of the method: as §1
# [7] = Elimination half life in neutropenic ICR mouse infected with methicillin-sensitive Staphylococcus aureus ATCC 29213 at 6.25 mg/kg, sc by HPLC; type: ADME, organism-based; set-up: dose 6.25 mg/kg, route subcutaneous; settings: in vivo, read-out: beta t1/2 (converted); summary of the method: as §1
# Staphylococcus aureus [8] = test: Antimicrobial activity against hospital-acquired methicillin-resistant Staphylococcus aureus isolate 56 infected in neutropenic ICR mouse assessed as decrease in bacterial density at 1.56 to 400 mg/kg, sc after 24 hrs; type: functional; settings: dose mg/kg 1.56-400; route subcutaneous
# Summary of the method: (§2)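 Female ICR mice (~25 g) made neutropenic with cyclophosphamide 150 and 100 mg/kg ip, 4 and 1 days before infection. Each thigh inoculated im with 0.1 ml of ~10^7 CFU/ml from an overnight subculture. Tigecycline sc (0.2 ml) given 2 h later as single or multiple doses of 1.56–50 mg/kg, 1.56–400 mg/kg/day, 3 mice/group. Saline-injected controls. Thighs harvested at 24 h, homogenized in saline, plated on blood agar; log10 CFU change vs 0-h controls.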
# Staphylococcus aureus [9] = test: Antimicrobial activity against community-acquired methicillin-resistant Staphylococcus aureus isolate 156 infected in neutropenic ICR mouse assessed as decrease in bacterial density at 1.56 to 400 mg/kg, sc after 24 hrs; type: functional; settings: dose mg/kg 1.56-400; route subcutaneous; summary of the method: as §2
# [10] = fAUC/MIC in hospital-acquired methicillin-resistant Staphylococcus aureus isolate 56-infected neutropenic ICR mouse at 80% effective exposure index; type: functional
# Summary of the method: (§3)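 Single-dose serum PK in infected neutropenic mice (sc 6.25–50 mg/kg; HPLC; two-compartment fit; AUC by trapezoidal rule; lower doses simulated). Free fraction from ultrafiltration of spiked mouse serum, in triplicate. Free exposures divided by modal MIC and plotted against 24-h log10 CFU change with a sigmoidal Emax model; EI50, EI80 and stasis values read from the fitted curves.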
# [11] = fAUC/MIC in community acquired methicillin-resistant Staphylococcus aureus isolate 147-infected neutropenic ICR mouse at 80% effective exposure index; type: functional; summary of the method: as §3
# [12] = fAUC/MIC in hospital-acquired methicillin-resistant Staphylococcus aureus isolate 56-infected neutropenic ICR mouse at 50% effective exposure index; type: functional; summary of the method: as §3
# [13] = fAUC/MIC in community acquired methicillin-resistant Staphylococcus aureus isolate 144-infected neutropenic ICR mouse at 50% effective exposure index; type: functional; summary of the method: as §3
# [14] = fAUC/MIC in methicillin-sensitive Staphylococcus aureus ATCC 29213-infected neutropenic ICR mouse at stasis dose; type: functional
# Summary of the method: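 fT>MIC, fCmax/MIC and fAUC/MIC were built from the serum pharmacokinetics, protein binding, modal broth-microdilution MIC (triplicate, CLSI) and 24-h thigh CFU change. Each index was fit to a sigmoidal Emax model. EI50, EI80 and stasis exposures were taken from each isolate's curve.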
# [15] = fAUC/MIC in methicillin-sensitive Staphylococcus aureus ATCC 25923-infected neutropenic ICR mouse at stasis dose; type: functional; summary of the method: as §3
# [16] = fAUC/MIC in hospital-acquired methicillin-resistant Staphylococcus aureus isolate 152-infected neutropenic ICR mouse at stasis dose; type: functional; summary of the method: as §3
# [17] = fAUC/MIC in community acquired methicillin-resistant Staphylococcus aureus isolate 147-infected neutropenic ICR mouse at stasis dose; type: functional; summary of the method: as §3
# Staphylococcus aureus [18] = test: Antimicrobial activity against hospital-acquired methicillin-resistant Staphylococcus aureus isolate 56 infected in neutropenic ICR mouse assessed as change in bacterial load after 24 hrs; type: functional; summary of the method: as §2
# Staphylococcus aureus [19] = test: Antimicrobial activity against community acquired methicillin-resistant Staphylococcus aureus isolate 156 infected in neutropenic ICR mouse assessed as change in bacterial load after 24 hrs; type: functional; summary of the method: as §2
# Staphylococcus aureus [20] = test: Antimicrobial activity against community acquired methicillin-resistant Staphylococcus aureus isolate 156 infected in neutropenic ICR mouse assessed as change in bacterial load at 3.13 […] after 24 hrs; type: functional; summary of the method: as §2
# Staphylococcus aureus [21] = test: Antimicrobial activity against community acquired methicillin-resistant Staphylococcus aureus isolate 156 infected in neutropenic ICR mouse assessed as change in bacterial load at 6.25 […] after 24 hrs; type: functional; summary of the method: as §2
# Staphylococcus aureus [22] = test: Antimicrobial activity against community acquired methicillin-resistant Staphylococcus aureus isolate 156 infected in neutropenic ICR mouse assessed as change in bacterial load at 12.5 […] after 24 hrs; type: functional; summary of the method: as §2
# [23] = r2 for fAUC/MIC in methicillin-sensitive Staphylococcus aureus ATCC 25923-infected neutropenic ICR mouse
# [24] = r2 for fCmax/MIC in methicillin-sensitive Staphylococcus aureus ATCC 25923-infected neutropenic ICR mouse
# [25] = r2 of fAUC/MIC in hospital-acquired methicillin-resistant Staphylococcus aureus isolate 56-infected neutropenic ICR mouse
# [26] = r2 of fCmax/MIC in hospital-acquired methicillin-resistant Staphylococcus aureus isolate 56-infected neutropenic ICR mouse
# [27] = r2 of fT>MIC in methicillin-sensitive methicillin-sensitive Staphylococcus aureus ATCC 29213-infected neutropenic ICR mouse
# [28] = r2 for fAUC/MIC in hospital-acquired methicillin-resistant Staphylococcus aureus isolate 152-infected neutropenic ICR mouse
# [29] = r2 for fAUC/MIC in community acquired methicillin-resistant Staphylococcus aureus isolate 144-infected neutropenic ICR mouse
# [30] = r2 for fCmax/MIC in community acquired methicillin-resistant Staphylococcus aureus isolate 156-infected neutropenic ICR mouse
compound,measurement,setting,value
CN(C)c1cc(NC(=O)CNC(C)(C)C)c(O)c2c1C[C@H]1C[C@H]3[C@H](N(C)C)C(O)=C(C(N)=O)C(=O)[C@@]3(O)C(O)=C1C2=O [TIGECYCLINE],MIC,Staphylococcus aureus [1],0.125 µg/mL
same,Cmax,[2],5330 ng/mL
same,Tmax,[3],0.45 h
same,AUC(0-t) at 24 h,[4],4800 ng·h/mL
same,half-life,[5],11.8 h
same,half-life,[6],10.1 h
same,half-life,[7],10.5 h
same,CFU,Staphylococcus aureus [8],1.5
same,CFU,Staphylococcus aureus [9],1.5
same,fAUC/MIC,[10],4.2
same,fAUC/MIC,[11],3.5
same,fAUC/MIC,[12],2.5
same,fAUC/MIC,[13],2.2
same,fAUC/MIC,[14],0.5
same,fAUC/MIC,[15],5.3
same,fAUC/MIC,[16],1.6
same,fAUC/MIC,[17],1.7
same,log10CFU/ml,Staphylococcus aureus [18],2
same,log10CFU/ml,Staphylococcus aureus [19],2.1
same,log10CFU/ml,Staphylococcus aureus [20],0.5
same,log10CFU/ml,Staphylococcus aureus [21],0.1
same,log10CFU/ml,Staphylococcus aureus [22],-1.1
same,r2,[23],0.877
same,r2,[24],0.508
same,r2,[25],0.957
same,r2,[26],0.704
same,r2,[27],0.699%
same,r2,[28],0.997
same,r2,[29],0.954
same,r2,[30],0.88
